Values after ≈ are worked out from the molar mass of the structure shown.

Type in all cases: physicochemical
Data set [1] in a line: Solubility of the compound in 5 % PEG5000 by UV/visible spectroscopy. In a few lines: (§1)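 The compound was diluted from a 10 mM aqueous stock of its HCl salt into 10 mM citrate-phosphate buffer, pH 6.5, containing the organic solvent at the stated % (v/v). Samples were centrifuged, and soluble material was read by UV absorbance at 252 nm. The pellet was resuspended in pure solvent and read as a check. Values are the mean of four independent measurements.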

Data set [2] is described as follows: Solubility of the compound in 2.5 % PEG5000 by UV/visible spectroscopy. The essentials:
as §1

The nature of data set [3]: Solubility of the compound in 5 % PEG3350 by UV/visible spectroscopy. In a few lines: as §1
A short description of data set [4]: Solubility of the compound in 10 % PEG5000 by UV/visible spectroscopy. In a few lines:
as §1

Data set [5] can be described thus: Solubility of the compound in 10 % glycerol by UV/visible spectroscopy. The essentials: as §1
Data set [6] is described as follows: Solubility of the compound in 2.5 % DMF by UV/visible spectroscopy. The essentials: as §1
A short description of data set [7]: Solubility of the compound in 10 % MeOH by UV/visible spectroscopy. In a few lines: as §1
Data set [8] in a line: Solubility of the compound in citrate-phosphate buffer at pH 6.5. The essentials:
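The compound was diluted from a 10 mM aqueous stock (pH about 1) into 10 mM citrate-phosphate buffer, pH 6.5, with no organic cosolvent. After centrifugation, soluble material was quantified by UV absorbance at 252 nm. The resuspended precipitate was also measured. Values are the mean of four independent measurements.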

Data set [9] is described as follows: Solubility of the compound in 10 % DMF by UV/visible spectroscopy. The essentials: as §1
Data set [10] is described as follows: Solubility of the compound in 5 % DMSO by UV/visible spectroscopy. In a few lines:
as §1

Data set [11] is described as follows: Solubility of the compound in 5 % glycerol by UV/visible spectroscopy. In a few lines:
as §1

Data set [12] can be described thus: Solubility of the compound in 5 % MeOH by UV/visible spectroscopy. In a few lines: as §1
Data set [13] in a line: Solubility of the compound in 2.5 % MeOH by UV/visible spectroscopy. In a few lines:
as §1

Data set [14] in a line: Solubility of the compound in 2.5 % DMSO by UV/visible spectroscopy. The essentials: as §1
Data set [15] can be described thus: Solubility of the compound in 10 % DMSO by UV/visible spectroscopy. In a few lines:
as §1

The nature of data set [16]: Solubility of the compound in 5 % DMF by UV/visible spectroscopy. The essentials: as §1
Data set [17] in a line: Solubility of the compound in 10 % PEG3350 by UV/visible spectroscopy. In a few lines:
as §1

Data set [18] is described as follows: Solubility of the compound in 2.5 % glycerol by UV/visible spectroscopy. The essentials:
as §1

For `Cc1cc2occ(CN(C)CCN(C)Cc3cn(-c4cccc(C(F)(F)F)c4)c4ccccc34)c(=O)c2cc1C`, the solubility in data set [1] is 97 µM (≈ 53.1 µg/mL); in [2], 90 µM (≈ 49.3 µg/mL); in [3], 84 µM (≈ 46 µg/mL); in [4] it was over 100 µM; in data set [5] it was 28 µM (≈ 15.3 µg/mL); in data set [6], 35 µM (≈ 19.2 µg/mL). In addition, the solubility in [7] stood at 83 µM (≈ 45.5 µg/mL); in [8], 10 µM (≈ 5.48 µg/mL); in [9], 82 µM (≈ 44.9 µg/mL); in [10], 52 µM (≈ 28.5 µg/mL); in data set [11], 19 µM (≈ 10.4 µg/mL); in [12], 58 µM (≈ 31.8 µg/mL). The solubility in data set [13] came to 37 µM (≈ 20.3 µg/mL); in data set [14], 33 µM (≈ 18.1 µg/mL); in [15], 79 µM (≈ 43.3 µg/mL); in data set [16], 58 µM (≈ 31.8 µg/mL); in data set [17], 96 µM (≈ 52.6 µg/mL); in data set [18], 15 µM (≈ 8.21 µg/mL).
